Data set [1] can be described thus: Toxicity in C57BL/6 mouse assessed as effect on animal behavior at <=25 mg dosed as oral gavage as single bolus and measured after 24 hrs relative to control. In kind it is organism-based. Conditions: in vivo. Put shortly:
(§1)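 Male C57BL/6 mice, 6–7 weeks old, three per group. Single oral gavage bolus of 5, 10, 25, 50 or 100 mg in olive oil vehicle. Observed at 24 h for mortality, gross appearance and behavior, then post-mortem examination of liver and main organs.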

For data set [2], the system named is Mus musculus. Description: Induction of PXR-dependent CYP3A11 protein expression in C57BL/6 mouse intestine at 5 to 25 mg dosed as oral gavage as single bolus and measured after 24 hrs relative to control. It is filed as functional, organism-based. A digest of the protocol: (§2)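 Male C57BL/6 mice, 6–7 weeks old, three per group. Single oral gavage bolus of 5, 10 or 25 mg in olive oil vehicle; vehicle-only controls. Killed at 24 h. Tissue PXR mRNA measured; PXR, CYP3A11 and MDR1 protein measured by immunoblot.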

In data set [3] the target is T1, PXR (Nuclear receptor subfamily 1 group I member 2) (Homo sapiens, UniProt O75469).
T1 sequence (O75469 whole entry): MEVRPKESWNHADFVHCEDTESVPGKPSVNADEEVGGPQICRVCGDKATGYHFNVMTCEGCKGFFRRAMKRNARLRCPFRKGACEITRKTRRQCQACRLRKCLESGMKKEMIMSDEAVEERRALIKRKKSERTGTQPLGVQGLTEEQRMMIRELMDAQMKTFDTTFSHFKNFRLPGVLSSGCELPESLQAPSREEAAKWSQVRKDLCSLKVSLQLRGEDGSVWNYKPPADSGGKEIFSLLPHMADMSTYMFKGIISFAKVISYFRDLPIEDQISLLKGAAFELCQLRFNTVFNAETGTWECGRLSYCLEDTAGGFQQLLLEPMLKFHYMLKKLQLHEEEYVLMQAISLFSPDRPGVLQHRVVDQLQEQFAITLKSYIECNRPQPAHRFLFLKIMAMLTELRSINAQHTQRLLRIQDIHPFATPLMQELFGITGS
In words: Agonist activity at His-tagged PXR-LBD/SRC-1p (unknown origin) expressed in Escherichia coli BL21(DE3) by coactivator recruitment based Alpha-screen assay relative to T0901317. The following applies: read-out: Efficacy.

Data set [4] addresses T2, Nuclear receptor subfamily 1 group I member 2 (Homo sapiens, UniProt O75469).
T2 sequence (O75469 whole entry): T1 sequence (O75469 whole entry)
Description: Agonist activity at PXR in human HT29 cells assessed as increase in CYP3A4 protein expression at 1 to 25 uM incubated for 24 hrs by immunoblot analysis. In kind it is cell-based. For orientation: A western blot detects proteins with antibodies after separation by electrophoresis.

Data set [5] relates to HepG2. In words: Effect on alpha-tocopherol level in human HepG2 cells at 25 uM. It is filed as functional, cell-based.
Data set [6] concerns the target T2, Nuclear receptor subfamily 1 group I member 2. In words: Agonist activity at PXR in human HepaRG cells assessed as reversion of PXR binding at 10 uM incubated for 24 hrs by immunoblot analysis. It is filed as cell-based.
Data set [7] concerns the target T3, Oxysterols receptor LXR-beta (Homo sapiens) (UniProt P55055).
T3 sequence (whole entry): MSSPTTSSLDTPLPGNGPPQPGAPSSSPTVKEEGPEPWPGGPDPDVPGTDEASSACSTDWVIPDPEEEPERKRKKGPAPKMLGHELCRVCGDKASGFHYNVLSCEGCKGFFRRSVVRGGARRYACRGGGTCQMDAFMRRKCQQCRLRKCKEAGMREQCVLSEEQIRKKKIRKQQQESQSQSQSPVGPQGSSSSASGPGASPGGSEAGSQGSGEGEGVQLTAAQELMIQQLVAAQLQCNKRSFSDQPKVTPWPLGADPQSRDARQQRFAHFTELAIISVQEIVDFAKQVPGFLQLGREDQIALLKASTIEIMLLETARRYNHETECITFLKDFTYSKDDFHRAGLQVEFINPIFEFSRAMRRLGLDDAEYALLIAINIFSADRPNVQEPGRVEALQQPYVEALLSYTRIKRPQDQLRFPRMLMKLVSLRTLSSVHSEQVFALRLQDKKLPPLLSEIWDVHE
Description: Agonist activity at LXR-beta (unknown origin) at 10 uM by coactivator recruitment based Alpha-screen assay. (In general: Alpha assays give light when donor and acceptor beads are brought close together.)

The nature of data set [8]: Toxicity in C57BL/6 mouse assessed as effect on gross appearance at <=25 mg dosed as oral gavage as single bolus and measured after 24 hrs relative to control. In kind it is organism-based. Conditions: in vivo. Put shortly:
as §1

The target of data set [9] is T2, Nuclear receptor subfamily 1 group I member 2. In words: Agonist activity at PXR in human HT29 cells assessed as increase in PXR protein expression at 1 to 25 uM incubated for 24 hrs by immunoblot analysis. In kind it is cell-based.
The target is the same in data set [10]. Description: Agonist activity at PXR in human HepaRG cells assessed as increase in PXR protein expression at 1 to 25 uM incubated for 24 hrs by immunoblot analysis. It is filed as cell-based.
The test system of data set [11] is Mus musculus. Description: Induction of PXR protein expression in C57BL/6 mouse intestine assessed as induction of localization of PXR protein at villous epithelium at 5 to 25 mg dosed as oral gavage as single bolus and measured after 24 hrs by IHC analysis relative to control. In kind it is functional, organism-based. A digest of the protocol: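 Male C57BL/6 mice, 6–7 weeks old, three per group. Single oral gavage bolus (5–25 mg) in olive oil; vehicle controls; killed at 24 h. Liver and gut formalin-fixed, paraffin-embedded; 4 μm sections stained with H&E. PXR IHC with polyclonal antibody at 1:200 on an automated stainer with polymer detection.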

Data set [12] deals with T2, Nuclear receptor subfamily 1 group I member 2. Description: Agonist activity at PXR in human HepG2 cells assessed as increase in PXR protein expression at 1 to 25 uM incubated for 24 hrs by immunoblot analysis. In kind it is cell-based. Conditions: hepg2, 24 h. Put shortly: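 HepG2 cells, passages 2–10, treated 24 h with 1 and 25 μM. Lysates sonicated on ice; 20 μg protein run on 10–12% SDS-PAGE and immunoblotted with anti-PXR or anti-CYP3A4. Bands normalized to housekeeping protein and expressed relative to control (=1).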

Data set [13] in a line: Toxicity in C57BL/6 mouse assessed as mortality at 50 mg dosed as oral gavage as single bolus and measured after 24 hrs relative to control. It is filed as organism-based. Conditions: in vivo, read-out: Activity. Put shortly:
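Male C57BL/6 wild-type mice aged 6–7 weeks, 3 per group. Single bolus by oral gavage in an olive-oil vehicle, with vehicle-only controls and dose groups of 5, 10, 25, 50 and 100 mg. Animals were checked 24 h after dosing by gross appearance and behaviour, then killed, and liver and main organs were examined post-mortem.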

For data set [14], the target named is T2, Nuclear receptor subfamily 1 group I member 2. In words: Agonist activity at PXR in human HepG2 cells assessed as stimulation of CYP450-mediated alpha-tocopherol metabolites production at 25 uM. Conditions: hepg2, 25 µM. It is filed as cell-based.
Data set [15] has the same target. In words: Agonist activity at PXR in human HepG2 cells assessed as increase in CYP3A4 mRNA expression at 1 to 25 uM incubated for 24 hrs. Conditions: hepg2, 24 h.
Data set [16] has the same target. Description: Agonist activity at PXR in human HepG2 cells assessed as increase in MDR1 mRNA expression at 1 to 50 uM incubated for 24 hrs. Conditions: hepg2, 24 h. In kind it is cell-based. Put shortly:
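HepG2 cells exposed to 1–50 μM. MDR1 mRNA measured after RNA extraction and cDNA synthesis.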

The test system of data set [17] is Mus musculus. Description: Induction of PXR-dependent CYP3A11 protein expression in C57BL/6 mouse liver at 5 to 25 mg dosed as oral gavage as single bolus and measured after 24 hrs relative to control. It is filed as functional, organism-based. Put shortly:
as §2

The nature of data set [18]: Toxicity in C57BL/6 mouse assessed as induction of liver damage at <=25 mg dosed as oral gavage as single bolus and measured after 24 hrs relative to control. In kind it is organism-based. Conditions: in vivo. Put shortly:
as §1

Activity calls are given as the source filed them. No cut-off for these calls is given here.

`C/C(=C\CC/C(C)=C/CC[C@]1(C)CCc2cc(O)cc(C)c2O1)CC/C=C(\C)C(=O)O`: the Activity result was “Non-Toxic” in data set [1]; “Active” in data set [4]; “Active” in [6]; “Non-Toxic” in data set [8]; “Active” in [9]; “Active” in data set [10]. Moreover, the Activity entry in data set [12] is “Dose-dependent effect”; in [14], “Active”; in data set [15] it was “Dose-dependent effect”; in data set [16] it was “Dose-dependent effect”; in data set [18], “Non-Toxic”. Further, the result in data set [2], in [11] and in data set [17] was Active. The Emax in data set [3] came to 103%. In addition, the result in [5] and in data set [7] was inactive. The mortality at 24 h in [13] came out at 33%.

The record behind these values is ChEMBL document CHEMBL4402582, “Garcinoic Acid Is a Natural and Selective Agonist of Pregnane X Receptor” (J Med Chem, 2020).
